Converted amounts (≈) assume the structure as drawn.
What was measured:
P. falciparum (W2) = assay: in vitro antimalarial activity, plasmodial LDH; type: cell-based, Plasmodium falciparum; conditions: Plasmodium falciparum, W2, 72 h, read-out: P. falciparum (W2) IC50, CQ-resistant W2 strain, 72 h
In short: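 P. falciparum-infected erythrocytes (2% parasitemia, 2% hematocrit) in RPMI 1640 with 10% human serum and 60 μg/mL amikacin. Exposed to test compound dilutions for 72 h at 37 °C under 90% N2/5% O2/5% CO2. LDH measured with Malstat reagent (30 min, room temperature), then NBT/PES for 1 h in the dark, stopped with 5% acetic acid, read at 650 nm. IC50 from dose-response curves.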

C. albicans ATCC90028 = assay: in vitro antifungal activity; type: cell-based, Candida albicans; conditions: Candida albicans; for IC50: ATCC90028, read-out: C. albicans IC50; for MFC: ATCC90028, read-out: C. albicans MFC; for MIC: ATCC90028, read-out: C. albicans MIC
In short: (§1)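 Modified NCCLS broth method in Sabouraud dextrose. Inoculum set by OD630 to 1.5 × 10^3 CFU/mL. Test compound serially diluted in 20% DMSO/saline, duplicate wells, up to 20 μg/mL. Incubated 70–74 h at 35 °C; 530 nm read before and after. IC50 is 50% growth inhibition; MIC is no detectable growth. MFC from clear wells subcultured on agar. Amphotericin B control.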

[1] = test system: L. donovani promastigotes; assay: in vitro antileishmanial activity, alamarBlue assay; type: cell-based, Leishmania donovani; conditions: 48 h; for IC50: read-out: L. donovani IC50, promastigotes, 48 h
C. neoformans ATCC90113 = assay: in vitro antifungal activity; type: cell-based, Cryptococcus neoformans; conditions: Cryptococcus neoformans; for IC50: ATCC90113, read-out: C. neoformans IC50; for MFC: ATCC90113, read-out: C. neoformans MFC; for MIC: ATCC90113, read-out: C. neoformans MIC
In short: as §1

A. fumigatus ATCC 90906 = assay: in vitro antifungal activity; type: cell-based, Aspergillus fumigatus; conditions: Aspergillus fumigatus; for IC50: ATCC90906, read-out: A. fumigatus IC50; for MFC: ATCC90906, read-out: A. fumigatus MFC; for MIC: ATCC90906, read-out: A. fumigatus MIC
In short: as §1

SA (ATCC29213) = assay: in vitro antibacterial activity; type: cell-based; conditions: Staphylococcus aureus; for IC50: ATCC29213, read-out: IC50 (concentration that affords 50% growth inhibition), SA; for MBC: ATCC29213, read-out: MBC (minimum bactericidal concentration), SA; for MIC: ATCC29213, read-out: MIC, SA
In short: (§2)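 Test compound serially diluted in 20% DMSO/saline and plated in duplicate, up to 20 μg/mL. Inoculum in cation-adjusted Mueller–Hinton broth, pH 7.3, set by OD630 to 5 × 10^5 CFU/mL. Incubated 16–20 h at 35 °C; 530 nm read before and after. IC50 is 50% growth inhibition; MIC is no detectable growth. MBC from clear wells subcultured on agar. Ciprofloxacin control.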

MRSA (ATCC33591) = assay: in vitro antibacterial activity; type: cell-based, methicillin-resistant Staphylococcus aureus; conditions: Staphylococcus aureus, ATCC33591|MRSA, read-out: MIC, MRSA
In short: as §2

[2] = test system: M. intracellulare (ATCC23068); assay: in vitro antibacterial activity, modified alamarBlue procedure; type: cell-based, Mycobacterium intracellulare; conditions: Mycobacterium intracellulare; for IC50: ATCC23068, read-out: IC50 (concentration that affords 50% growth inhibition), M. intracellulare; for MBC: ATCC23068, read-out: MBC (minimum bactericidal concentration), M. intracellulare; for MIC: ATCC23068, read-out: MIC, M. intracellulare
In short: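 Modified alamarBlue microplate method. Test compound serially diluted in 20% DMSO/saline, duplicate wells, up to 20 μg/mL. Inoculum 2.0 × 10^6 CFU/mL in Middlebrook 7H9 with OADC, pH 7.3, containing 5% alamarBlue. Incubated 70–74 h at 37 °C, 10% CO2; fluorescence 544ex/590em read before and after. MIC: no blue-to-pink change. MBC by subculturing blue wells on agar. Ciprofloxacin control.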

[3] = test system: SK-MEL, KB, BT-549, SK-OV-3, VERO and LLC-PK1 cells; assay: cytotoxicity, neutral red uptake assay; type: cell-based, mammalian; conditions: highest test concentration 4760 ng/mL
In short: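 Cells seeded at 25 000/well and allowed 24 h to reach confluence. Test compound was then added and incubated 48 h. Viable cells were counted by a modified neutral red uptake method. The panel was four human cancer lines and two noncancerous mammalian kidney lines. Doxorubicin served as positive control and DMSO as negative control.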

P. falciparum (D6) = assay: in vitro antimalarial activity, plasmodial LDH; type: cell-based, Plasmodium falciparum; conditions: Plasmodium falciparum, D6, 72 h, read-out: P. falciparum (D6) IC50

Structure (SMILES) | IC50 (P. falciparum (W2)) [µg/mL] | IC50 (C. albicans ATCC90028) [µg/mL] | MFC (C. albicans ATCC90028) [µg/mL] | MIC (C. albicans ATCC90028) [µg/mL] | IC50 (C. neoformans ATCC90113) [µg/mL] | MFC (C. neoformans ATCC90113) [µg/mL] | MIC (C. neoformans ATCC90113) [µg/mL] | IC50 (A. fumigatus ATCC 90906) [µg/mL] | MFC (A. fumigatus ATCC 90906) [µg/mL] | MIC (A. fumigatus ATCC 90906) [µg/mL] | IC50 (SA (ATCC29213)) [µg/mL] | MBC (SA (ATCC29213)) [µg/mL] | MIC (SA (ATCC29213)) [µg/mL] | MIC (MRSA (ATCC33591)) [µg/mL] | IC50 [2] [µg/mL] | MBC [2] [µg/mL] | MIC [2] [µg/mL] | cytotoxicity CTX [3] | IC50 (P. falciparum (D6)) [µg/mL] | further results
C[C@@H]1CC[C@H]2[C@@H](C)C(=O)O[C@@H]3O[C@@]4(C)CC[C@@H]1[C@]32OO4 [ART, artemisinin, reference compound] | 0.009 (≈ 0.0319 µM) |  |  |  |  |  |  |  |  |  |  |  |  |  |  |  |  |  |  | 
C[C@@H]1[C@H](O)[C@@H](C)/C=C/C=C/C=C/C=C/C=C/C=C/C=C/[C@H](O[C@@H]2O[C@H](C)[C@@H](O)[C@H](N)[C@@H]2O)C[C@@H]2O[C@](O)(C[C@@H](O)C[C@@H](O)[C@H](O)CC[C@@H](O)C[C@@H](O)CC(=O)O[C@H]1C)C[C@H](O)[C@H]2C(=O)O [amphotericin B (AMP), amphotericin B, reference compound] |  | 0.17 (≈ 0.184 µM) | 1.25 (≈ 1.35 µM) | 0.63 (≈ 0.682 µM) | 0.3 (≈ 0.325 µM) | 0.63 (≈ 0.682 µM) | 0.63 (≈ 0.682 µM) | 0.68 (≈ 0.736 µM) | 2.5 (≈ 2.71 µM) | 1.25 (≈ 1.35 µM) |  |  |  |  |  |  |  |  |  | IC50 ([1]; Leishmania donovani): 0.1 µg/mL (≈ 0.108 µM); IC90 ([1]; Leishmania donovani, read-out: L. donovani IC90, promastigotes, 48 h): 0.3 µg/mL (≈ 0.325 µM)
O=C(O)c1cn(C2CC2)c2cc(N3CCNCC3)c(F)cc2c1=O [ciprofloxacin, reference compound] |  |  |  |  |  |  |  |  |  |  | 0.13 (≈ 0.392 µM) | 1 (≈ 3.02 µM) | 0.5 (≈ 1.51 µM) | 0.25 (≈ 0.754 µM) | 0.28 (≈ 0.845 µM) | 1 (≈ 3.02 µM) | 0.5 (≈ 1.51 µM) |  |  | 
CCCCOc1c(OC)cc(NC(C)CCCN)c2nc(C(C)(C)C)ccc12 (centres unmarked) [compound 45, N^4-(5-Butoxy-2-tert-butyl-6-methoxyquinolin-8-yl)pentane-1,4-diamine] | 3.3 (≈ 8.51 µM) | > 20 | > 20 | > 20 | > 20 | > 20 | > 20 | > 20 | > 20 | > 20 | > 20 | > 20 | > 20 | > 20 | > 20 | > 20 | > 20 | NC (NC, not cytotoxic up to 4760 ng/mL (4.76 μg/mL)) | > 4.76 | 
CCCCOc1c(OC)cc(NC(C)CCCNC(=O)C(N)CCCCN)c2nc(C(C)(C)C)ccc12 (centres unmarked) [compound 90, 2,6-Diamino-N-(4-(5-butoxy-2-tert-butyl-6-methoxyquinolin-8-ylamino)pentyl)-hexanamide] | 2.9 (≈ 5.62 µM) | > 20 | > 20 | > 20 | > 20 | > 20 | > 20 | > 20 | > 20 | > 20 | > 20 | > 20 | > 20 | > 20 | > 20 | > 20 | > 20 | NC (NC, not cytotoxic up to 4760 ng/mL (4.76 μg/mL)) | 4.7 (≈ 9.11 µM) | 
CCCCOc1c(OC)cc(NC(C)CCCNC(=O)C(N)CCCN)c2nc(C(C)(C)C)ccc12 (centres unmarked) [compound 91, 2,5-Diamino-N-(4-(5-butoxy-2-tert-butyl-6-methoxyquinolin-8-ylamino)pentyl)-pentanamide] | 1.3 (≈ 2.59 µM) | > 20 | > 20 | > 20 | > 20 | > 20 | > 20 | > 20 | > 20 | > 20 | > 20 | > 20 | > 20 | > 20 | > 20 | > 20 | > 20 | NC (NC, not cytotoxic up to 4760 ng/mL (4.76 μg/mL)) | 2.8 (≈ 5.58 µM) | 
CCCCCOc1c(OC)cc(NC(C)CCCNC(=O)C(N)CCCN)c2nc(C(C)(C)C)ccc12 (centres unmarked) [compound 93, 2,5-Diamino-N-(4-(2-tert-butyl-6-methoxy-5-(pentyloxy)quinolin-8-ylamino)-pentyl)pentanamide] | 0.87 (≈ 1.69 µM) | > 20 | > 20 | > 20 | 10.1 (≈ 19.6 µM) | > 20 | > 20 | > 20 | > 20 | > 20 | > 20 | > 20 | > 20 | > 20 | 8.99 (≈ 17.4 µM) | > 20 | > 20 | NC (NC, not cytotoxic up to 4760 ng/mL (4.76 μg/mL)) | 1 (≈ 1.94 µM) | 
CCCCCCOc1c(OC)cc(NC(C)CCCNC(=O)C(N)CCCN)c2nc(C(C)(C)C)ccc12 (centres unmarked) [compound 100, 2,5-Diamino-N-(4-(2-tert-butyl-5-(hexyloxy)-6-methoxyquinolin-8-ylamino)-pentyl)pentanamide] | 0.73 (≈ 1.38 µM) | > 20 | > 20 | > 20 | > 20 | > 20 | > 20 | > 20 | > 20 | > 20 | > 20 | > 20 | > 20 | > 20 | 9.34 (≈ 17.6 µM) | > 20 | > 20 | NC (NC, not cytotoxic up to 4760 ng/mL (4.76 μg/mL)) | 0.86 (≈ 1.62 µM) | 
N=C(N)c1ccc(OCCCCCOc2ccc(C(=N)N)cc2)cc1 [pentamidine, reference compound] |  |  |  |  |  |  |  |  |  |  |  |  |  |  |  |  |  |  |  | IC50 ([1]; Leishmania donovani): 1.4 µg/mL (≈ 4.11 µM); L. donovani IC50 ([1]; promastigotes): 1.1 µg/mL

From publication PMC6045484 (ACS Omega, 2018)
